STAT3 blocker – inhibitors of IL-6 induced STAT3 signaling. U3A cells, IL-6 STAT3-luciferase reporter, luminescence; host cell line lacks STAT1. inhibition, % at 5.5 µM. actives 0.89% (n = 190,000). AID 862;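 active = inhibition above the mean inhibition across all screened compounds plus 3 SD, cut at about 44% in these data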
STAT3 activator – activators of IL-6 induced STAT3 signaling. U3A cells, IL-6 STAT3-luciferase reporter, luminescence; 100% = signal with IL-6 EC80 alone. activation (% of control), % at 5.6 µM. actives 0.91% (n = 190,000);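 active = activation above the screen-wide mean of compound activation plus 3 SD, cut at about 130% in these data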
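System – human U3A cells carrying STAT3-luciferase construct · Probe or stimulus – Interleukin-6, 33 ng/mL · Schedule – compound 1 h, then IL-6 6 h at 37 °C · Signal – luminescence from STAT3-driven luciferase reporter · Evaluation – percent of IL-6-only median luminescence · Benchmarks – IL-6-only high control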
NF-kB neuron act – NF-kB expression increase, human neuronal cells. NF-kB reporter expression; hits give high values. fold change at 12.5 µM. actives 1.6% (n = 190,000). AID 1239; in the data active = fold change above about 3.3
APP 5'UTR act – APP 5'UTR luciferase reporter activation; activation, % at 2 µM; actives 1% (n = 190,000); SH-SY5Y APP 5'UTR luciferase reporter, luminescence; zero percent = DMSO vehicle wells;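 active = activation above a set limit, based on mean plus 3 SD of controls, cut at about 140% in these data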
STAT1 inh – inhibitors of IFN-gamma induced STAT1 signaling. NIH 3T3 STAT1-luciferase reporter, luminescence. inhibition, % at 5.5 µM. actives 0.35% (n = 200,000);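 active = inhibition above a set limit, the mean inhibition across all tested compounds plus 3 SD, cut at about 34% in these data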
STAT1 activator – activators of IFN-gamma induced STAT1 signaling | NIH 3T3 STAT1-luciferase reporter, luminescence; 100% = IFN-gamma alone, no compound | activation (% of control), % at 5.5 µM | actives 2.6% (n = 200,000) | AID 932;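 active = activation above the screen-wide mean activation plus 3 SD, cut at about 130% in these data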
Each line names hits and unclear results; the compound was inactive in the other large screens. This is a sample that favours compounds with a hit; in the whole collection about 4.9% have one here.

CCCC(=O)N=C1SC2CS(=O)(=O)CC2N1c1ccc(-c2nc3ccc(C)cc3s2)cc1 (stereo not drawn)	STAT1 activator 131
CC[C@H](C)[C@H](NC(N)=O)C(=O)Nc1ccccc1F	none
Cc1nc2sc3c(c2c(=O)[nH]1)CCC3	none
CNc1cnn(-c2ccc(C)cc2)c(=O)c1Cl	STAT1 activator 128.8
CC1=CC(=C2C(=O)c3ccccc3C2=O)C=C(C)O1	none
Cc1ccccc1C(=O)N/N=C1/SCC(=O)N1Cc1ccccc1	none
O=C(C1CCCCC1)N1CCCC(c2nc3c(nnn3Cc3ccccc3)c(=O)[nH]2)C1 (stereo not drawn)	none
Cc1ccc(SCC(=O)Nc2ccc(N3CCN(C)CC3)c(F)c2)cc1	STAT1 activator 133
Cc1cccc(N2CCN(C(=O)c3cccc(N4C(=O)C5CC=CC(C)C5C4=O)c3)CC2)c1C (stereo not drawn)	none
COc1cc(OC)c(OC)cc1/C=C1\CCC(C2CCCC2)C1=O (stereo not drawn)	none
CCCC(=O)Nc1nc(C)c(C(C)=O)s1	none
CCN(CC)S(=O)(=O)c1cc(C(=O)NC2CCCCC2)ccc1C	STAT1 activator 129
O=c1oc2ccccc2cc1-c1nc2c(s1)CCc1ccccc1-2	STAT3 activator 134 (no result: APP 5'UTR act)
Cc1cc(/C=C2\SC(N)=NC2=O)c(C)n1-c1ccc(F)cc1	none
CN(C(=O)Cn1cccc1C1=NC(c2ccccc2)CO1)c1ccccc1 (stereo not drawn)	none
Cc1ccc(NC(=O)c2ccc3ccccc3n2)cc1S(=O)(=O)N(C)C	STAT1 activator 134
O=[N+]([O-])c1ccccc1/C=N/NC1=NCCCCC1	STAT1 activator 132.8
O=C(Nc1nccs1)C(=O)c1c[nH]c2ccccc12	STAT3 activator 136, STAT1 activator 133
CN1N=C(C(=O)Nc2ccc3c(c2)CCC3)CCC1=O	STAT1 activator 132.2
COc1ccc(/C(N)=N/OC(=O)CSc2ccccc2)cc1	NF-kB neuron act 5.3
O=C(NC(=S)N1CCCc2ccccc21)c1ccc(Cl)cc1	STAT3 activator 142
COc1ccc(C(=O)N/N=C(\CCC(=O)O)c2ccc(C(C)(C)C)cc2)cc1OC	none
COc1cccc(C(=O)NC(c2ccccc2)C2CCCC2)c1 (stereo not drawn)	none
CN(C)c1nc(Nc2ccc(Cl)cc2)nc(OCC#N)n1	STAT3 activator 136
CNC(=O)c1ccc(-c2ccc(OC)cc2)s1	NF-kB neuron act 4.6, STAT1 activator 138
COC(=O)c1nnn(-c2nonc2N)c1CSc1nnc(N)s1	none
CCC(=O)c1ccc(OCc2ccccc2)c(OC)c1	STAT1 activator 129.1
O=C(OCc1cn(-c2ccc(Cl)c(Cl)c2)nn1)c1ccccc1	none
CC(=O)c1c(C)nc2sc3c(=N)n(N)cnc3c2c1-c1ccc(Cl)cc1	none
O=C(Oc1ccc(-c2ccccc2)cc1)N1CCOCC1	STAT1 activator 137.1
Cc1ccc([N+](=O)[O-])cc1NC(=O)C(C)NS(=O)(=O)c1ccc(F)cc1 (stereo not drawn)	none
CN(C)c1ccc(/C=N/NC(=O)c2nonc2N)cc1[N+](=O)[O-]	STAT1 activator 133.3
COc1ccc(-c2nc3ccccc3nc2-c2ccccc2)cc1	none
c1ccc(CN=C2NN=C(c3ccccc3)CS2)cc1	STAT1 activator 138
Cc1cc(=O)[nH]c(SCn2nnc3ccccc3c2=O)n1	none
O=S(=O)(Nc1cc(Sc2cccc3cccnc23)c(O)c2ccccc12)c1ccc(F)cc1	STAT3 activator 184, STAT1 activator 141
CCOC(=O)c1c(C)c(C(=O)Nc2cc(F)ccc2F)c(C)n1C	NF-kB neuron act 4.33
O=C1CN(C(=O)Cn2ncc(Cl)c(Cl)c2=O)c2ccccc2N1	none
Cn1cccc1C(=O)OCC(=O)N1c2ccccc2NC(=O)C1(C)C	none
CC[N+]1(C)CC2CCC(C)(C1)C2(C)C (stereo not drawn)	none
O=C(NC1CC1)c1ccc(-c2nc3ccccc3s2)s1	STAT3 blocker 106, STAT1 inh 75
COc1ccc(C(=O)N2CC(=O)N(CCc3ccccc3)C(=O)C2)cc1OC	STAT3 activator 144
Nc1ccc(N2CCN(c3ccc(F)cc3)CC2)cc1	none
CC1Cc2cc(/C(O)=C3/C(=O)C(=O)N(CCCn4ccnc4)C3c3ccncc3)ccc2O1 (stereo not drawn)	none
CCOC(=O)c1c(C)[nH]c(C(=O)COC(=O)CNC(=O)C2CCCCC2)c1C	STAT1 activator 136
COc1ccc(S(=O)(=O)Nc2ccc(O)c3ccccc23)cc1	STAT3 activator 134
CCc1ccc(C(=O)NC(CCSC)C(=O)OC)cc1 (stereo not drawn)	none
NC(=O)c1c(NC(=O)c2cnccn2)sc2c1CCCC2	STAT1 activator 135
Cc1ccc(C(=O)Cn2cnc3ccccc3c2=O)cc1	STAT1 activator 132.9
CCOC(=O)c1ccc(-c2cccc(C(F)(F)F)c2)nc1C	none
CC(=O)Nc1ccc(C(=O)OCCC(C)C)cc1	STAT1 activator 129.3
COc1ccc(OC)c(C(=O)Cn2nnc3ccccc3c2=O)c1	none
COc1ccc(NC(=S)Nc2cc(C)ccn2)c(OC)c1	STAT3 activator 141, STAT1 activator 145 (no result: APP 5'UTR act)
CC(=O)C(Cc1cccc(F)c1)(Cc1cccc(F)c1)C(C)=O	none
CCCCC(=O)Nc1cc2nn(-c3ccc(OC)cc3)nc2cc1C	none
Oc1ccc(-c2csc(-c3c[nH]c4ccccc34)n2)c(O)c1	STAT3 activator 158, NF-kB neuron act 4.2, STAT1 activator 144
COc1cccc(N(C(=O)c2cccs2)c2nc3ccccc3s2)c1	none
COc1ccc2o/c(=N/NC(=O)c3cccs3)c(C(N)=O)cc2c1	STAT1 activator 138
O=S(=O)(c1ccccc1)c1cnc(-c2ccccc2)nc1N1CCCCC1	STAT1 activator 144.9
Oc1ccc(/C=N/Nc2ccccc2)cc1	none
N#Cc1cn(-c2ccccc2)nc1-c1ccc2c(c1)OCCO2	STAT1 activator 146.2
Cc1cc(NC(=O)c2noc3c2CCc2ccccc2-3)n(-c2ccccc2)n1	none
O=[N+]([O-])c1cc(Br)c(OCc2nnc(-c3ccccc3)o2)c(Br)c1	none
CCN1C(=O)/C(=C\c2ccc(-c3ccc([N+](=O)[O-])cc3OC)o2)SC1=Nc1cccc(C(=O)O)c1	none
CCN(C(=O)c1cc2ccccc2oc1=O)c1ccccc1	NF-kB neuron act 4.66
Cc1cccc(/C=N\Nc2cn[nH]c(=O)c2Cl)c1	none
CC(=C/c1ccc(C(C)C)cc1)/C=N/NC(=O)CSc1ccccn1	STAT3 activator 134, STAT1 activator 149
CC(C)n1c(-c2ccco2)csc1=Nc1cccnc1	STAT3 activator 134.8
Cc1ccc(NC(=O)CSc2nnc(/N=C/N(C)C)s2)cc1	none
